# Data taken from ChEMBL document CHEMBL3580569, “N-Substituted Quinolinonyl Diketo Acid Derivatives as HIV Integrase Strand Transfer Inhibitors and Their Activity against RNase H Function of Reverse Transcriptase” (J Med Chem, 2015).
# What was measured:
# [1] = target: Human immunodeficiency virus type 1 reverse transcriptase (Human immunodeficiency virus 1, UniProt Q72547); assay: Inhibition of RNase H function of HIV1 reverse transcriptase using DNA/RNA hybrid as substrate by fluorescence spectrometer analysis
# [2] = Selectivity index, ratio of CC50 for human HeLa-CD4-LTR-beta-gal cells to EC50 for HIV-1 3B infected in human HeLa-CD4-LTR-beta-gal cells; format: toxicity; settings: read-out: Ratio CC50/EC50
# HeLa = assay: Cytotoxicity against human HeLa-CD4-LTR-beta-gal cells after 24 hrs by ATPlite reagent based luminescence analysis; format: cell-based
# [3] = target: T1, Human immunodeficiency virus type 1 integrase (Human immunodeficiency virus 1, UniProt Q7ZJM1)
# T1 sequence (Q7ZJM1 whole entry): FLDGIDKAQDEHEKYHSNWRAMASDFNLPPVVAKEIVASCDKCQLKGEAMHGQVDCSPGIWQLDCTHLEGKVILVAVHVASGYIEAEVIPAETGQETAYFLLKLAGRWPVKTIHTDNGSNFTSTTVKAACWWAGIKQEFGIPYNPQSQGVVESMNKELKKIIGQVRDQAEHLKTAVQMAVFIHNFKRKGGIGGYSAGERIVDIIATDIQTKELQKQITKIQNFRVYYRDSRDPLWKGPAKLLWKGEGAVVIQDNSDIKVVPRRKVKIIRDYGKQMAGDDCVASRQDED
# [4] = tested on: Human immunodeficiency virus 1; assay: Antiviral activity against HIV-1 3B infected in human HeLa-CD4-LTR-beta-gal cells assessed as inhibition of viral replication by SpectraMax GEMINI-XS plate reader analysis; format: functional, organism-based; settings: Human immunodeficiency virus 1, 3B
# Summary of the method: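 HeLa-CD4-LTR-β-gal cells kept in DMEM, 10% serum, 0.5 mg/mL G418; seeded 10000 cells/well the day before. Drug 3-fold serially diluted over six points on cells (top 50 μM), then fresh medium or concentrated HIV-1(IIIB) supernatant added.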
# [5] = target: T1, Human immunodeficiency virus type 1 integrase; remark: listed apart in the source
# [6] = target: Human immunodeficiency virus type 1 reverse transcriptase (Human immunodeficiency virus 1) (UniProt Q72547); assay: Inhibition of RNase H function of HIV1 reverse transcriptase using DNA/RNA hybrid as substrate at 10 uM by fluorescence spectrometer analysis
# Summary of the method: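 RNase H activity of HIV-1 RT was measured with an RNA/DNA hybrid substrate at 250 nM final, with 150–800 ng RT, in 50 mM Tris-HCl pH 8.0, 60 mM KCl, 10 mM MgCl2 and 1% DMSO, against DMSO-only wells. Fluorescence (ex 485/em 520 nm) was read each minute over 10 min at 37 °C. Percent inhibition at 10 μM = 100(v0−vi)/v0 from initial rates, run in triplicate.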
Compound,IC50 [1] [µM],selectivity ratio [2],CC50 (HeLa) [µM],IC50 [3] [µM],EC50 [4] [µM],IC50 [5] [µM],inhibition [6] [%]
O=C(O)/C(O)=C/C(=O)c1cn(Cc2ccc(F)cc2F)c2ccccc2c1=O,35.9,> 3.6,> 50,0.01,13.8,–,–
O=C(O)/C(O)=C/C(=O)c1cn(Cc2c(F)cccc2F)c2ccccc2c1=O [RDS-1984],10.8,> 6.2,> 50,0.019,8.1,0.7,–
CCOC(=O)/C(O)=C/C(=O)c1cn(Cc2c(Cl)cccc2Cl)c2ccccc2c1=O,> 50,> 1.7,> 50,32,30.2,–,55
O=C(O)/C(O)=C/C(=O)c1cn(Cc2ccccc2F)c2ccccc2c1=O,> 50,> 19.2,> 50,0.016,2.6,1.2,45.1
O=C(O)/C(O)=C/C(=O)c1cn(Cc2ccccc2F)c2cc(Cl)ccc2c1=O,22.6,> 2.9,> 50,–,17,–,–
COc1ccccc1Cn1cc(C(=O)/C=C(\O)C(=O)O)c(=O)c2ccccc21,16.3,> 5.4,> 50,0.038,9.3,> 4.1,–
O=C(O)/C(O)=C/C(=O)c1cn(Cc2ccc(Cl)cc2)c2ccccc2c1=O,> 50,> 57.5,> 50,0.54,0.87,22,56.2
O=C(O)/C(O)=C/C(=O)c1cn(Cc2ccc(F)c(F)c2)c2ccccc2c1=O,> 50,> 3.1,> 50,0.11,16.2,–,44
COc1ccc(Cn2cc(C(=O)/C=C(\O)C(=O)O)c(=O)c3ccccc32)cc1,> 50,–,–,0.51,> 50,28,45.8
